NALP3 yeast inh = inhibitors of NALP3 inflammasome in yeast | Yeast reconstituted NLRP3/ASC/caspase-1, beta-gal luminescence, 24 h | inhibition, % at 10 µM | 330,000 tested, 0.39% active | AID 2825;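 active means inhibition of 50% or more; inactive means inhibition below 50%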;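 further: plate controls were induced DMSO wells for no effect and uninduced yeast grown without galactose for full effect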
ATG4B inhibitor = blocks human ATG4B protease cleavage of LC3 substrate. Q9Y4P1. ATG4B cleavage of LC3-PLA2, NBD-HPC fluorescence, 1 h. inhibition, % at 8.33 µM. 340,000 tested, 0.51% active; in the data active means inhibition above about 40%
UCH37 DUB inh = human UCH37 deubiquitinating enzyme inhibition; Q9Y5K5; purified proteasome/UCH37, Ub-AMC cleavage fluorescence; inhibition, % (concentration not given with the values); 330,000 tested, 0.33% active;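 active means mean inhibition over replicate wells above about 20%, limit read from the data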;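 further: 0% = compound-free wells with enzyme and 100% = wells lacking proteasome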
Target sequence (Q9Y5K5 whole entry, looked up): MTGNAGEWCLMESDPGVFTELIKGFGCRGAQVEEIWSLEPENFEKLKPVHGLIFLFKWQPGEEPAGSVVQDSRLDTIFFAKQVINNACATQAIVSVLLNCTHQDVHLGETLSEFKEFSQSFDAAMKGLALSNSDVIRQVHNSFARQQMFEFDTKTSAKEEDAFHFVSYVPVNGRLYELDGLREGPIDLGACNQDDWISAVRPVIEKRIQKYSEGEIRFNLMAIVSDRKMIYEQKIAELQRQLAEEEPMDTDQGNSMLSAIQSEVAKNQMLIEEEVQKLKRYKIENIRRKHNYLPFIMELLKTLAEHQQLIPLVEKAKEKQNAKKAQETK
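Material: Human UCH37 enzyme supplied as purified proteasome complex | Schedule: 30 min compound-proteasome preincubation then 25 min substrate reaction, room temperature | Detection: AMC fluorescence from Ub-AMC cleavage, excitation 355 nm, emission 460 nm | Benchmarks: Wells without proteasome as full block, compound-free enzyme plus substrate as uninhibited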
Calb FLC = affects C. albicans growth with fluconazole. 300,000 tested, 0.57% active. C. albicans CaCi-2 + fluconazole, Alamar Blue growth, 48 h. AID 1979. growth inhibition, % (no concentration beside the values);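 active means growth inhibition above about 58% in most replicates, limit read from the data, passing the limit was not always enough; inconclusive means exactly half the replicates above a set limit; inactive means most replicates below a set limit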;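 further: all wells also contain fluconazole at 8 µg/ml as a sub-toxic cotreatment; 0% = median of DMSO wells and 100% = median of geldanamycin control wells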
ALR inh = human ALR oxidase inhibition via reduced H2O2; P55789; 290,000 tested, 3.8% active; purified ALR, DTT oxidation, H2O2 HRP-luminol luminescence; inhibition, % (no concentration beside the values); AID 485317;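 active means mean replicate inhibition above about 79%, with every replicate also reaching it, limit read from the data; inconclusive means only one of the two criteria met; inactive means mean below limit and not every replicate reaching it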
Target sequence (P55789 whole entry, looked up): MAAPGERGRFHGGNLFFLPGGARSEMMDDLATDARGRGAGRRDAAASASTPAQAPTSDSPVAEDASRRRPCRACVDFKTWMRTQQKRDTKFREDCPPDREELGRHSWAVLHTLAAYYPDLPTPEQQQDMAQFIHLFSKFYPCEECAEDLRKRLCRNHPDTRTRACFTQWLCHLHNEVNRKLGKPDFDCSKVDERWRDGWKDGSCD
NALP1 inh = inhibitors of NALP1 inflammasome in yeast; S. cerevisiae NALP1/ASC/caspase-1 growth, X-gal OD620, 72 h; inhibition, % at 10 µM; 280,000 tested, 0.61% active; in the data active means inhibition mostly above about 24%, no sharp cut-off; inactive means mostly below about 32%
The depositor's hits bear a star; i = inactive; ? = inconclusive; · = not tested or not shown. The list is not random: actives were taken first. Their share in the collection is about 4.8%.

SMILES	NALP3 yeast inh	ATG4B inhibitor	UCH37 DUB inh	Calb FLC	ALR inh	NALP1 inh
CC(=O)c1cccc(NC(=O)CON=C2CCCc3nonc32)c1	·	·	1.3	·	·	·
O=S(=O)(Cc1ccccc1)N(O)c1ccccc1	2.6	-2.3	3.3	0.7	98.9*	9.5
N#C/C(=C/c1ccc(N2CCCCC2)o1)C(=O)Nc1ccc2ccccc2c1	·	-9.7	3.2	?	·	32.5
Cc1csc(NC(=O)C2CCN(S(=O)(=O)c3ccc4c(c3)oc(=O)n4C)CC2)n1	6.5	5.9	5.8	0.0	1.6	-51.3
CC(=O)C(=NNc1ccccc1)Oc1ccc(Br)cc1	·	·	3.9	·	·	·
Cn1cnnc1SCc1ccc(C(=O)NN=Cc2cccs2)cc1	·	·	10.3	·	·	·
COc1cc(/C=C2\C(=N)N3N=C(S(C)(=O)=O)SC3=NC2=O)cc(OC)c1OCCOc1ccccc1C	-1.2	77.2*	-0.9	6.1	53.1	9.6
CCN(CC)c1ccc(NC(=O)c2cc(Cl)ccc2OC)cc1	22.4	6.2	0.6	-4.6	98.5*	5.3
CC(=O)Nc1sc2c(c1C#N)CCCC2	-12.1	-7.1	0.3	-7.4	·	·
CC1N(C)c2cccc3cccc(c23)N1C	18.1	-0.5	i	?	·	3.7
O=C(CSc1nc(-c2ccc(Cl)cc2)[nH]c(=O)n1)Nc1cccc(Cl)c1	0.2	17.9	3.5	-7.8	99.3*	·
Cc1ccc(S(=O)(=O)CC2CSc3nc4ccccc4n32)cc1 (centres undefined)	4.4	-1.1	3.7	88.0*	-2.5	26.5
C=CCNC(=S)Nc1sc2c(c1C(N)=O)CCCC2	-1.3	-4.4	·	3.2	98.3*	·
COc1ccccc1NC(=O)CC(C)=NNC(=O)C12CC3CC(CC(C3)C1)C2	·	·	-3.1	·	·	·
O=C(COC(=O)Cn1cnc2ccccc21)Nc1ccc2c(c1)C(=O)c1ccccc1C2=O	33.4	4.1	·	6.3	·	50.4*
CC(=O)C1=C(O)C(=O)N(c2ccc(Br)cn2)C1c1cccc([N+](=O)[O-])c1 (centres undefined)	-1.8	-5.3	11.7	-7.1	89.1*	4.1
Cc1ccccc1-c1nc(CS(=O)CC(=O)NCCCN(C)c2ccccc2)c(C)o1 (centres undefined)	9.2	0.8	0.4	-10.6	99.4*	13.7
Cc1nnc(SCc2cc(=O)[nH]c(N3CCN(C)CC3)n2)s1	22.8	-5.5	0.0	-5.6	-5.7	38.0
CC(=O)Oc1ccc(C=NNC2=NS(=O)(=O)c3ccccc32)cc1	·	·	18.4	·	·	·
Cc1cccc(OCc2nnc(SCCC(=O)O)n2-c2ccccc2)c1	25.1	2.2	2.2	-2.0	4.2	11.1
COC(=O)COc1cccc2c(=O)n(CC(=O)N3CCCc4ccccc43)ccc12	19.8	-0.8	3.0	4.2	88.7*	29.9
Cc1nc2ccc(NC(=O)c3ccccc3)cc2s1	41.4	-6.3	0.2	30.7	1.0	7.4
CC(CC(=O)Nc1ccc(N(C)C)cc1)=NNC(=O)Cc1csc(N)n1	·	·	6.1	·	·	·
CCCCOc1ccc(-c2nc(SCC(N)=O)n[nH]2)cc1	-3.1	-9.0	0.6	-1.0	0.9	10.9
CCOc1ccc(-c2c(C(=O)NN=Cc3ccc(C)cc3)nnn2-c2nonc2N)cc1	·	·	2.2	·	·	·
SMILES	NALP3 yeast inh	ATG4B inhibitor	UCH37 DUB inh	Calb FLC	ALR inh	NALP1 inh
CCOc1ccc(/C=N/OCC(=O)Nc2ccc3c(c2)OCO3)cc1	34.0	-2.3	·	99.8*	-4.6	-8.3
CCOc1ccc(-c2c(C(=O)NN=Cc3ccc(O)cc3)nnn2-c2nonc2N)cc1	·	·	1.3	·	·	·
Nc1ccc(C23CC4CC(CC(CO)(C4)C2)C3)cc1	35.0	-9.8	2.5	-38.4	93.0*	17.2
O=C(CCc1nc(-c2ccccc2F)no1)Nc1ccc(Oc2ccccc2)cc1	19.2	19.9	5.0	-1.1	-12.4	40.9*
Cn1c(=O)c(-c2cccc(Cl)c2)c(O)c2ccccc21	-33.3	-8.7	2.4	-16.2	-1.2	·
Cc1ccc(NC(=O)CSc2nc3ccccc3c(=O)n2CC2CCCO2)cc1 (centres undefined)	1.6	6.1	3.1	0.3	1.7	6.7
CCS(=O)(=O)c1nn2c(N)c(/C=C3/C=CC(=O)C(OC)=C3)c(=O)nc2s1	-3.8	13.5	21.8*	-1.9	99.9*	-20.3
CN(C)CCCN(C(=O)c1ccc2c(c1)CCCC2)c1nc2ccc(Cl)cc2s1	33.2	3.3	-0.3	-28.8	-1.4	82.3*
Cn1c(CCNC(=O)c2ccc(Cl)cc2)n[nH]c1=S	2.2	-2.7	1.0	-4.0	96.4*	8.6
CN(C)c1ccc(/C=N/NC(=O)CNC(=O)/C=C/c2ccco2)cc1	10.4	-14.4	·	-1.9	90.9*	3.3
COCC(=O)Nc1nc2n(n1)C(c1ccccc1Cl)CC(c1ccc(OC)cc1)N2 (centres undefined)	-12.4	0.7	-121.8	110.5*	-0.6	6.6
CSc1ccc(NC(=O)NCCN2CCc3ccccc3C2)cc1	10.0	-7.8	1.5	-19.5	97.8*	13.0
CCn1cc(C=NNC(=O)Cc2ccc([N+](=O)[O-])cc2)c(C)n1	·	·	5.7	·	·	·
Cc1ccc(NC(=O)CCC(=O)NN=Cc2coc3ccc(F)cc3c2=O)cc1	·	·	-4.6	·	·	·
O=C(NCC(c1ccco1)N1CCN(c2ccc(F)cc2)CC1)c1ccco1 (centres undefined)	0.3	-13.5	-0.5	-9.8	55.2	·
O=C(O)CCNc1ccc(NCCC(=O)O)c2c1C(=O)c1ccccc1C2=O	20.9	2.2	·	3.4	99.2*	-2.0
CC1=CC2=NC(=O)/C(=C/c3coc4ccc(Cl)cc4c3=O)C(=N)N2O1	7.9	3.8	4.6	2.2	97.2*	15.7
CSc1ccc(NC(=O)Nc2ccc(C(=O)NCC(=O)O)cc2)cc1	10.7	-3.8	·	3.1	97.5*	15.2
CCN(CC)c1ccc(NC(=O)c2c(C)noc2C)cc1	11.9	-0.1	1.6	0.3	98.3*	8.1
Cc1ccc(NC(=O)CSCC(=O)NC2(C)CCS(=O)(=O)C2)cc1 (centres undefined)	16.1	-0.9	0.7	·	98.6*	·
Cc1cccn2c(=O)c(/C=C(\C#N)S(=O)(=O)c3ccccc3)c(N3CCN(c4ccccc4)CC3)nc12	21.3	4.8	-4.4	5.6	1.9	8.0
COc1ccc(C=Nn2cnnc2SCc2ccc(OC)cc2)cc1	·	·	0.6	·	·	·
CCN(CC)c1ccc(NC(=O)CC2Oc3ccccc3NC2=O)c(C)c1 (centres undefined)	9.9	-5.0	6.3	3.4	97.8*	-17.6
Cc1cc(C)c2c(=O)[nH]c(SCC(=O)Nc3ccccc3)nc2n1	12.4	-8.3	1.9	2.0	44.5	10.3
COc1ccc(Nc2nc(NCC3CCCO3)c3ccccc3n2)c(OC)c1 (centres undefined)	22.6	-6.3	-5.5	36.3	98.2*	19.2
SMILES	NALP3 yeast inh	ATG4B inhibitor	UCH37 DUB inh	Calb FLC	ALR inh	NALP1 inh
Cc1nc(SCC(=O)c2ccccc2)n[nH]1	1.6	-2.1	1.1	-5.8	90.0*	6.8
CCn1c(COc2ccccc2)nc2ccccc21	46.4	0.7	2.1	-2.8	-3.0	7.3
Cc1nc2c(c(=O)n1CCC1=CCCCC1)c1nc3ccccc3nc1n2N=Cc1ccco1	·	·	-6.0	·	·	·
Oc1ccc(-c2[nH]ncc2-c2cnn(-c3ccccc3)c2)c(O)c1	2.1	-6.7	0.9	6.5	97.7*	8.9
COc1ccc(S(=O)(=O)CCC(=O)N2CCN(c3ccc([N+](=O)[O-])cc3)CC2)cc1	6.3	-5.5	5.8	-0.5	3.2	-1.9
O=C(Nc1ccccc1C(=O)O)c1ccc(NC(=O)C2CCCO2)cc1 (centres undefined)	2.9	3.7	5.0	-5.9	1.4	3.1
CC(=O)c1ccc(NC(=O)N2CCN(c3ccc(C)cc3)C(C)C2)cc1 (centres undefined)	37.4	-14.1	4.5	-30.5	95.7*	2.8
COc1cc(C=NN2CCN(C3c4ccccc4-c4ccccc43)CC2)ccc1O	·	·	5.3	·	·	·
O=C(CSCc1ccc(Cl)cc1)NN=Cc1ccco1	·	·	2.2	·	·	·

Bioassay records deposited in PubChem BioAssay by several laboratories.
